Reference: ChEMBL document CHEMBL1641377, “Discovery of novel, potent, selective, and orally active human glucagon receptor antagonists containing a pyrazole core” (Bioorg Med Chem Lett, 2011)
The source made the active and inactive calls. The rule behind the calls is not given here.

Columns and labels:
[1] = biological target: Glucagon-like peptide 1 receptor (Homo sapiens, UniProt P43220); assay: Antagonist activity at human GLP1R expressed in CHO cells assessed as inhibition of glucagon-induced cAMP accumulation; format: functional, cell-based
Mus musculus [2] = assay: Antidiabetic activity in transgenic mouse expressing human GCGR assessed as inhibition of glucagon-induced blood glucose excursion at 10 mg/kg, po administered 60 mins before glucagon challenge measured after 48 mins; format: functional, organism-based; parameters: dose 10 mg/kg
Procedure, shortened: (§1)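 hGCGR transgenic mice (only functional receptor is human GCGR), 9 per group, given compound orally, then glucagon 15 µg/kg IP 60 min later (one arm dosed 30 mpk three hours before challenge); blood glucose monitored at 12, 24, 36 and 48 min after glucagon.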

Oryctolagus cuniculus = organism: Oryctolagus cuniculus; assay: Binding affinity to DLZ-sensitive rabbit calcium channel up to 10 uM
Mus musculus [3] = assay: Antihyperglycemic activity in streptozotocin-induced diabetes mouse model assessed as decrease in blood glucose AUC level at 30 mg/kg, po after 4 weeks; format: functional; conditions: 672 h
Procedure, shortened: (§2)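 Diabetic model: hGCGR transgenic mice on high-fat diet for eight weeks, streptozotocin-treated during the last four weeks; single oral dose, blood glucose AUC over 2–6 h measured.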

Homo sapiens = organism: Homo sapiens; assay: Binding affinity to human sodium channel up to 10 uM
[4] = Half life in dog at 0.5 mg/kg, iv and 2 mg/kg, po; format: ADME, organism-based, Canis lupus familiaris; conditions: in vivo
Glucagon receptor [5] = biological target: T1, Glucagon receptor (Homo sapiens, UniProt P47871); assay: Antagonist activity at human GCGR expressed in CHO cells assessed as inhibition of glucagon-induced cAMP accumulation; format: functional, cell-based
Procedure, shortened: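 Inhibition of glucagon-induced cAMP accumulation in CHO cells transfected with human GCGR; IC50 derived, n given where replicated.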

[6] = Half life in mouse at 1 mg/kg, iv and 2 mg/kg, po; format: ADME, organism-based; conditions: in vivo
[7] = Bioavailability in mouse at 1 mg/kg, iv and 2 mg/kg, po; format: ADME, organism-based; conditions: in vivo
Cytochrome P450 2C9 = Cytochrome P450 2C9 (Homo sapiens, UniProt P11712); assay: Inhibition of CYP2C9; format: ADME
[8] = Cmax in rhesus monkey at 2 mg/kg, po; format: ADME, organism-based, Macaca mulatta; parameters: dose 2 mg/kg, route oral; conditions: in vivo
Mus musculus [9] = assay: Antidiabetic activity in transgenic mouse expressing human GCGR assessed as inhibition of glucagon-induced blood glucose excursion at 30 mg/kg, po administered 60 mins before glucagon challenge measured after 48 mins; format: functional, organism-based; parameters: dose 30 mg/kg; procedure, shortened: as §1
[10] = Drug level in blood of transgenic mouse expressing human GCGR at 10 mg/kg, po after 120 mins; format: ADME, organism-based; parameters: dose 10 mg/kg, route oral; conditions: read-out: Drug uptake
Procedure, shortened: (§3)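 Blood drug concentration sampled in hGCGR transgenic mice during the oral glucagon-challenge pharmacodynamic assay at 45 and 120 min post dose, 10 and 30 mpk groups, n = 3 per group.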

Cytochrome P450 3A4 = Cytochrome P450 3A4 (Homo sapiens, UniProt P08684); assay: Inhibition of CYP3A4; format: ADME
Canis familiaris [11] = assay: Dose normalized AUC in dog at 2 mg/kg, po; format: ADME, organism-based, Canis lupus familiaris; parameters: dose 2 mg/kg, route oral; conditions: in vivo
Glucagon receptor [12] = biological target: Glucagon receptor (Mus musculus, UniProt Q61606); assay: Antagonist activity at mouse GCGR assessed as inhibition of glucagon-induced cAMP accumulation; format: functional
[13] = Bioavailability in rat at 1 mg/kg, iv and 2 mg/kg, po; format: ADME, organism-based; conditions: in vivo
[14] = Blood clearance in mouse at 1 mg/kg, iv and 2 mg/kg, po; format: ADME, organism-based
[15] = Drug level in blood of transgenic mouse expressing human GCGR at 30 mg/kg, po after 120 mins; format: ADME, organism-based; parameters: dose 30 mg/kg, route oral; conditions: read-out: Drug uptake; procedure, shortened: as §3
[16] = biological target: T2, Nuclear receptor subfamily 1 group I member 2 (Homo sapiens, UniProt O75469); assay: Activity at human PXR
T2 sequence (O75469 whole entry): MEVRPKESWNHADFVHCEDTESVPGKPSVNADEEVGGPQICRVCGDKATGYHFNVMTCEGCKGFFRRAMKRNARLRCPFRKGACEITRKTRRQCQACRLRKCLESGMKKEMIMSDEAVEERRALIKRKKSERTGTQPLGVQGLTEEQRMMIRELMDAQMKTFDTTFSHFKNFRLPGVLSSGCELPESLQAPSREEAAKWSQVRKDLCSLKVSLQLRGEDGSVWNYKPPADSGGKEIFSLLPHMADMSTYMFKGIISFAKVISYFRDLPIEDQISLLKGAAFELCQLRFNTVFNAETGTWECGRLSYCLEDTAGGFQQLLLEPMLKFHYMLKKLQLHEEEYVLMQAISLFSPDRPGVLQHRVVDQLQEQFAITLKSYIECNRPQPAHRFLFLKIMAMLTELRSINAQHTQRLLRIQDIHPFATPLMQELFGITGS

Mus musculus [17] = assay: In vivo occupancy of human GCGR transfected in mouse at 10 mg/kg after 1 hr; format: functional
Procedure, shortened: (§4)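 In vivo receptor occupancy measured in hGCGR transgenic mice after oral dosing, at 1 h post-dose (30 and 10 mpk) and in a separate experiment at 1, 3 and 8 h after 10 mpk.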

Uncharacterized protein = Uncharacterized protein (Canis lupus familiaris, UniProt A0A8I3N355); assay: Antagonist activity at dog GCGR assessed as inhibition of glucagon-induced cAMP accumulation; format: functional
Mus musculus [18] = assay: Antihyperglycemic activity in streptozotocin-induced diabetes mouse model assessed as decrease in blood glucose AUC level at 10 mg/kg, po after 4 weeks; format: functional; conditions: 672 h; procedure, shortened: as §2
Cytochrome P450 2D6 = Cytochrome P450 2D6 (Homo sapiens, UniProt P10635); assay: Inhibition of CYP2D6; format: ADME
Canis familiaris [19] = assay: Cardiotoxicity in dog assessed as effect on cardiovascular parameters at 1 to 10 mg/kg, iv after 30 mins; format: toxicity, organism-based, Canis lupus familiaris, Heart; parameters: dose 1-10 mg/kg, route intravenous; conditions: in vivo, 0.5 h
Mus musculus [20] = assay: In vivo occupancy of human GCGR transfected in mouse at 10 mg/kg after 8 hrs; format: functional; procedure, shortened: as §4
[21] = Bioavailability in rhesus monkey at 0.5 mg/kg, iv and 2 mg/kg, po; format: ADME, organism-based, Macaca mulatta; conditions: in vivo
Glucagon receptor [22] = biological target: T1, Glucagon receptor; assay: Displacement of [125I]glucagon from human GCGR expressed in CHO cells; format: cell-based
Procedure, shortened: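 Binding inhibition of 125I-glucagon to human GCGR expressed in CHO cell membranes; IC50 reported, n given where replicated.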

T1 sequence (P47871 whole entry): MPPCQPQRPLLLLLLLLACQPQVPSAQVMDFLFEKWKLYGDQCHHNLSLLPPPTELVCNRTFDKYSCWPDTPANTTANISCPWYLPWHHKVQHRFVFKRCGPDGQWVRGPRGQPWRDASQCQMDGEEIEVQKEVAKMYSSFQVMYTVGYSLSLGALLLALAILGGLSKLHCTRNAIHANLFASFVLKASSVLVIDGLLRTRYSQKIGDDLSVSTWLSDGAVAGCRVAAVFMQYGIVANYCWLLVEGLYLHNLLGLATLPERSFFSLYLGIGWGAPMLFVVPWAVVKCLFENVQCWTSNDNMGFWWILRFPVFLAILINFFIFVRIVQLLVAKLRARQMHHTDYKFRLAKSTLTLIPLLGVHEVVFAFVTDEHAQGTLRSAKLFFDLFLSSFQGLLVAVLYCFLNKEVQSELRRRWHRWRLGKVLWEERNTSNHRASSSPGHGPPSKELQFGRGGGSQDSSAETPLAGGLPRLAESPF
Sequence of Glucagon-like peptide 1 receptor (P43220 whole entry): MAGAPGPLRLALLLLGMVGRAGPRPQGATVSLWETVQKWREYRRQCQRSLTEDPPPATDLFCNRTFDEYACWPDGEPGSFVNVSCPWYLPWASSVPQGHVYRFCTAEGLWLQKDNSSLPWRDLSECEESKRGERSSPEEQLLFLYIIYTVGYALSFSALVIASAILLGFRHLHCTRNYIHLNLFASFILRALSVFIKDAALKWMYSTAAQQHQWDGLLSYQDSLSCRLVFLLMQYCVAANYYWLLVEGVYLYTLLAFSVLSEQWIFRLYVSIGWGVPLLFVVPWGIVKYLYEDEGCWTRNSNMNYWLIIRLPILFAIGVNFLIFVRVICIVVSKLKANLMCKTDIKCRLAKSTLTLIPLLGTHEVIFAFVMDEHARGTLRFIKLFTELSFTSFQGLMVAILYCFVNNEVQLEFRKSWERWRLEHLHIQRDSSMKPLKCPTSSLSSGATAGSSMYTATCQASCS
Sequence of Cytochrome P450 3A4 (P08684 whole entry): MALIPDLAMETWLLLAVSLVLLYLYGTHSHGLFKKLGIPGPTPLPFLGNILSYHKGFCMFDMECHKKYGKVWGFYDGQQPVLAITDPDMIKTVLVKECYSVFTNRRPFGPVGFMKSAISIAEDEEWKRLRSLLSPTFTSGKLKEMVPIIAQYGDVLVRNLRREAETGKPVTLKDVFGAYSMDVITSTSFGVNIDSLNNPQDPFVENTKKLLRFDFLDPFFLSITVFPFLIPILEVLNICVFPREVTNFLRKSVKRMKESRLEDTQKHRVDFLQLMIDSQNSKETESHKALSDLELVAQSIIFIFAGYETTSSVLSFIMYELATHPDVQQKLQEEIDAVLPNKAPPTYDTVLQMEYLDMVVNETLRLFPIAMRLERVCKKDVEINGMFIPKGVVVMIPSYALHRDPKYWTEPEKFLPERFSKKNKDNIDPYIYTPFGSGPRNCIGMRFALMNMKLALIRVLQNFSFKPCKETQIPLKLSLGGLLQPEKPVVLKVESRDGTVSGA
Sequence of Cytochrome P450 2C9 (P11712 whole entry): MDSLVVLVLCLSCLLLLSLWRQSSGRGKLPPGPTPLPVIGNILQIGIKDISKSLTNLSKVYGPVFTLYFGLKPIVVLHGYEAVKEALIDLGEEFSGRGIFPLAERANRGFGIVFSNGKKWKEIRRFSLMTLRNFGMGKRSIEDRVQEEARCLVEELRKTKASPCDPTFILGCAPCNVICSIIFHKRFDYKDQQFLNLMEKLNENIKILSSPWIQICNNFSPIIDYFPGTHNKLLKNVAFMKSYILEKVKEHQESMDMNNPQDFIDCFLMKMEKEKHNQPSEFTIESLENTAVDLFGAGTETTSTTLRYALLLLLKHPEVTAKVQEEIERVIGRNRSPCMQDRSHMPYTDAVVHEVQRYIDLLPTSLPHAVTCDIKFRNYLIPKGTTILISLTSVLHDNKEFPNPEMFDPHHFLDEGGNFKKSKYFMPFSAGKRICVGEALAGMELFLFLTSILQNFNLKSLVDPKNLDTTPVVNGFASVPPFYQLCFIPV
Sequence of Glucagon receptor (Mus musculus, UniProt Q61606) (Q61606 whole entry): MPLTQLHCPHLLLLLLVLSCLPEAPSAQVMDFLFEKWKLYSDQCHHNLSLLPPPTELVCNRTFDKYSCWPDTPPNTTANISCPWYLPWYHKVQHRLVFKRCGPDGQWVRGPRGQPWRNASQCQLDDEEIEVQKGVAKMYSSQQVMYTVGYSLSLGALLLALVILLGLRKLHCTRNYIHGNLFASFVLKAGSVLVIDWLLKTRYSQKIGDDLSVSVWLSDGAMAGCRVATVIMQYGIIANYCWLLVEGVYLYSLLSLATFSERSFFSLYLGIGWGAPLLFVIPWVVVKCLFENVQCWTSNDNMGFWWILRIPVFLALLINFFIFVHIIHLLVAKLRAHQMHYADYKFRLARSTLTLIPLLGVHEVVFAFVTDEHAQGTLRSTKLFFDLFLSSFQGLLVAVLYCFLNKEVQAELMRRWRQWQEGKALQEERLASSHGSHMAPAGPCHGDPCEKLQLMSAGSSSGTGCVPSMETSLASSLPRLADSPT
Sequence of Uncharacterized protein (A0A8I3N355 whole entry): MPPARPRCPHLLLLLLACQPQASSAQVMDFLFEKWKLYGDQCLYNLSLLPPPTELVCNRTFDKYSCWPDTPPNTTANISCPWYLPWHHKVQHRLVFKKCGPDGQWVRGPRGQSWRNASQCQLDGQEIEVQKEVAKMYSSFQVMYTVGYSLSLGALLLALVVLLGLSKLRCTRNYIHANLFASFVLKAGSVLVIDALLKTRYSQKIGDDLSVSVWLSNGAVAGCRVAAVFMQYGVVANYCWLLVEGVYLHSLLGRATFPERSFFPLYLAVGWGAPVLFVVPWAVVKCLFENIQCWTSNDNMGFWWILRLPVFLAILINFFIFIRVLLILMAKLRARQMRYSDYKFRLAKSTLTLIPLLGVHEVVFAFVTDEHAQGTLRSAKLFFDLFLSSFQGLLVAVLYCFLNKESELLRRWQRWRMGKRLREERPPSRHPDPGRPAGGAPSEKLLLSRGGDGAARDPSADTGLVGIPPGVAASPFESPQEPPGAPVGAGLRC
Sequence of Cytochrome P450 2D6 (P10635 whole entry): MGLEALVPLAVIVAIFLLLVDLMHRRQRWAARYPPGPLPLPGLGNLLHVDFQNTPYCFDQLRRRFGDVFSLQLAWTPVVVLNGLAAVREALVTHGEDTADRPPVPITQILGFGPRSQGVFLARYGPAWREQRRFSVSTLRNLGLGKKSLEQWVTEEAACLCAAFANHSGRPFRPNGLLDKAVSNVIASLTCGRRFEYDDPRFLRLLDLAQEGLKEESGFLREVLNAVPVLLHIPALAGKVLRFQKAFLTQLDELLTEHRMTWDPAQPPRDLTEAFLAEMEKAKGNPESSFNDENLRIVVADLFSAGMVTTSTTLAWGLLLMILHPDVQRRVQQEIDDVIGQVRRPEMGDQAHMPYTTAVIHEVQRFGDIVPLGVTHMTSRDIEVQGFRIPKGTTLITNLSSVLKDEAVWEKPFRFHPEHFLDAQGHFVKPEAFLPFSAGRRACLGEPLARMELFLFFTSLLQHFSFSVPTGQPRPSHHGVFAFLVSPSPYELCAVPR

Q: With `O=C(O)CCNC(=O)c1ccc(Cn2nc(-c3cc(Cl)cc(Cl)c3)cc2-c2ccc(OC(F)(F)F)cc2)cc1` as the molecule, how does the IC50 [1] read?
A: > 10 µM

Q: And the inhibition (Mus musculus [2])?
A: Active

Q: And the Activity (Oryctolagus cuniculus)?
A: inactive

Q: And the inhibition in vivo at 30 mg/kg (Mus musculus [3])?
A: 37%

Q: And the Activity (Homo sapiens)?
A: inactive

Q: And the half-life [4]?
A: 3.6 h

Q: What about the IC50 (Glucagon receptor [5]) of the same molecule?
A: 0.11 µM

Q: What about the half-life [6] of the same molecule?
A: 2.3 h

Q: What about the bioavailability [7] of the same molecule?
A: 15%

Q: What about the IC50 (Cytochrome P450 2C9) of the same molecule?
A: 5.8 µM

Q: What about the Cmax [8] of the same molecule?
A: 4.2 µM

Q: What about the inhibition (Mus musculus [9]) of the same molecule?
A: Active

Q: What about the concentration at 2 h [10] of the same molecule?
A: 3.35 µM

Q: And the IC50 (Cytochrome P450 3A4)?
A: 39 µM

Q: What about the AUC (Canis familiaris [11]) of the same molecule?
A: 27 µM·kg·h/mg

Q: What about the IC50 (Glucagon receptor [12]) of the same molecule?
A: 2 µM

Q: And the bioavailability [13]?
A: 57%

Q: What about the clearance [14] of the same molecule?
A: 6.1 mL/min/kg

Q: What about the concentration at 2 h [15] of the same molecule?
A: 14.2 µM

Q: And the EC50 [16]?
A: > 25 µM

Q: What about the Activity (Mus musculus [17]) of the same molecule?
A: 64%

Q: What about the IC50 (Uncharacterized protein) of the same molecule?
A: 0.4 µM

Q: What about the inhibition in vivo at 10 mg/kg (Mus musculus [18]) of the same molecule?
A: 27%

Q: And the IC50 (Cytochrome P450 2D6)?
A: > 100 µM

Q: And the Activity (Canis familiaris [19])?
A: Non-toxic

Q: What about the Activity (Mus musculus [20]) of the same molecule?
A: 51%

Q: What about the bioavailability [21] of the same molecule?
A: 68%

Q: And the IC50 (Glucagon receptor [22])?
A: 0.084 µM
